These results are taken from ChEMBL document CHEMBL1139327, “Synthesis and biological properties of Pachastrissamine (jaspine B) and diastereoisomeric jaspines” (2009).

Assay [1] relates to A549. The assay is described as follows: Cytotoxicity against human A549 cells assessed as PI positive cells after 24 hrs by flow cytometry. Type of assay: functional, cell-based. In a few lines:
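A549 cells exposed 24 h to a range of compound concentrations, harvested by brief trypsinization, double-stained with Alexa Fluor 488 annexin V and propidium iodide, analysed by flow cytometry; percentage of cells positive for annexin V, PI or both scored against untreated control.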
(In general: A flow cytometer gives signals particle by particle.)

For assay [2], the system named is A549. The experiment in a line: Cytotoxicity against human A549 cells after 24 hrs by MTT assay in presence of 3-methyladenine. In kind it is functional. In a few lines: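 A549 (HAM F12/glutamine, 10% FBS, 37 °C, 5% CO2) pretreated 2 weeks with 10 mM 3-MA in flask, medium changed every 2 days. Then 10^5 cells/well seeded in medium with 3-MA plus compounds at 0.02–400 μM final (ethanol vehicle, 0.1%), 24 h. Viability by MTT, LD50 derived. Means SD, three independent experiments, triplicates.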
A general note: Tetrazolium assays rely on reduction of a dye to a coloured formazan, in cell work by metabolically active cells.

Assay [3] deals with A549. The experiment in a line: Cytotoxicity against human A549 cells after 24 hrs by MTT assay. In kind it is functional. To be noted: A549, 24 h, read-out: LD50 (the source's name). In a few lines: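 Human alveolar epithelial A549 cells (ATCC) grown in HAM F12 with glutamine plus 10% FBS at 37 °C, 5% CO2. Seeded at 10^5 cells/well; after 24 h, medium renewed and compounds (ethanol stocks; vehicle control 0.1% ethanol) added to final 0.02–400 µM for 24 h. Viable cells by MTT; LD50 from concentration–response; means of three independent experiments with triplicates.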

Assay [4] has as its system A549. The assay is described as follows: Cytotoxicity against human A549 cells after 24 hrs by MTT assay in absence of 3-methyladenine. In kind it is functional. In a few lines: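 A549 (ATCC) grown in HAM F12 with glutamine + 10% FBS, 37 °C, 5% CO2. Seeded 10^5 cells/well, medium renewed after 24 h, then exposed 24 h to 0.02–400 μM final (ethanol stock; 0.1% ethanol vehicle control). Viable cells by MTT; LD50 taken from curves. Means SD, three independent experiments in triplicate.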

Assay [5] deals with A549. The experiment in a line: Induction of 3-methyladenine-inhibited autophagy in human A549 cells assessed as increase in ceramide levels.

Activity calls are given as the source filed them. The rule behind the calls is not given here.

For `CCCCCCCCCCCCCC[C@@H]1OC[C@H](N)[C@H]1O`, the Activity entry in the assay on A549 [1] was “Dose-dependent effect”. The result in the assay on A549 [2] was inactive. The CC50 in the assay on A549 [3] is 1500 nM.

`CCCCCCCCCCCCCC[C@H](O)[C@@H](O)[C@@H](N)CO`: the Activity was found to be 28.2 µM in the assay with A549 [4] and 29.4 µM in the assay with A549 [2].

In the case of `CCCCCCCCCCCCCC[C@@H]1OC[C@H](N)[C@@H]1O` [PACHASTRISSAMINE], the Activity entry in the assay on A549 [5] and in the assay with A549 [1] was “Dose-dependent effect” throughout. Besides, the outcome with A549 [2] was inactive. Also, the CC50 with A549 [3] was 130 nM.

For `CCCCCCCCCCCCCC[C@H]1OC[C@H](N)[C@H]1O`, the Activity entry in the assay with A549 [1] was “Dose-dependent effect”. The outcome in the assay on A549 [2] was inactive. Further, in the assay with A549 [3], the CC50 worked out at 2500 nM.

For the molecule `CCCCCCCCCCCCCC[C@H]1OC[C@H](N)[C@@H]1O` [2-EPI JASPINE B], in the assay on A549 [1], the Activity entry was “Dose-dependent effect”. Moreover, the result in the assay with A549 [2] was inactive. Moreover, in the assay on A549 [3], the CC50 worked out at 1250 nM.
